The results in this text go back to ChEMBL document CHEMBL4196175, “First SAR Study for Overriding NRAS Mutant Driven Acute Myeloid Leukemia” (J Med Chem, 2018).

Structures are written as SMILES. Calls of active or inactive are those of the source. The calls are words filed in the database; no cut-off is given here.

Data set [1] has as its target T1, Mitogen-activated protein kinase kinase kinase kinase 2 (Homo sapiens, UniProt Q12851).
T1 sequence (Q12851 whole entry): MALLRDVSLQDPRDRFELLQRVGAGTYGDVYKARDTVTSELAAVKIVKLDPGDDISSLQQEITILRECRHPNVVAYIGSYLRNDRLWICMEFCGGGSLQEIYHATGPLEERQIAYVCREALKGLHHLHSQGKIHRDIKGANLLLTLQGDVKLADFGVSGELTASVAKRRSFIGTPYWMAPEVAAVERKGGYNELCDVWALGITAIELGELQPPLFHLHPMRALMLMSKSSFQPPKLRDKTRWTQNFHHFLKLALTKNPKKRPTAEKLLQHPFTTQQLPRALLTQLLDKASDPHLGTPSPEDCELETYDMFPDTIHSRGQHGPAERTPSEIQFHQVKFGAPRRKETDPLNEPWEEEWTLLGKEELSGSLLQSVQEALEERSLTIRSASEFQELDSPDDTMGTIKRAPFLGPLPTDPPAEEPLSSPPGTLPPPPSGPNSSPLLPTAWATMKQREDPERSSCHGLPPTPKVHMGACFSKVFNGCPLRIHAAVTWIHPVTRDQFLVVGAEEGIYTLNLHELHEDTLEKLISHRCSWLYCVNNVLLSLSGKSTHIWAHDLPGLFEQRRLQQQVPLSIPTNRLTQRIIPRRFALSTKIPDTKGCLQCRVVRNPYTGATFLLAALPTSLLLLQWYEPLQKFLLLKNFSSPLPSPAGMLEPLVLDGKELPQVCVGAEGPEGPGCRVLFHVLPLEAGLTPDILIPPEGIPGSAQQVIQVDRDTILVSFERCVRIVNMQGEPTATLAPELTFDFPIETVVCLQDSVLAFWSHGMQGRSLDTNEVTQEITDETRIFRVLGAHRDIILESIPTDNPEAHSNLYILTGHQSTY
Put plainly: Inhibition of GCK (unknown origin) by radiometric biochemical kinase assay.

Data set [2] is described as follows: Growth inhibition of parental human U937 cells after 72 hrs by celltiter-glo assay. The format is cell-based, U-937.
Data set [3] in a line: Metabolic stability in human liver microsomes assessed as compound remaining at 1 uM after 30 mins. Format: ADME, microsome. The note with it: read-out: Stability.
A short description of data set [4]: Metabolic stability in mouse liver microsomes assessed as compound remaining at 1 uM after 30 mins. Format: ADME, microsome. Particulars: read-out: Stability.
For data set [5], the target named is T2, CYP1A2 (Homo sapiens, UniProt P05177).
T2 sequence (P05177 whole entry): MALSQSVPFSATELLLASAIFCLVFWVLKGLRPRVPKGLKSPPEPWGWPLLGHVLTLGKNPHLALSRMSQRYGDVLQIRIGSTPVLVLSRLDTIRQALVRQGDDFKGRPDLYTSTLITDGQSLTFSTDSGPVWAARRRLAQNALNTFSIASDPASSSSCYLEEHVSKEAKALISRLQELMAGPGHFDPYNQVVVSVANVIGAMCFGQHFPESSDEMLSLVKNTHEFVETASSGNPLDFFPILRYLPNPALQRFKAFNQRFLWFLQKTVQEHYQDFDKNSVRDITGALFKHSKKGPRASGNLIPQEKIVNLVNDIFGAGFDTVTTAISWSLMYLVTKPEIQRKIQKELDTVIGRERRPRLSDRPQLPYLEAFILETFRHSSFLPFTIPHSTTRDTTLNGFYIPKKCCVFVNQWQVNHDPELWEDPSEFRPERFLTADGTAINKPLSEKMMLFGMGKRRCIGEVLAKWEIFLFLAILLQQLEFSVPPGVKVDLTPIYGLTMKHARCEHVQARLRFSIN
Put plainly: Inhibition of CYP1A2 (unknown origin) assessed as activity remaining at 10 uM relative to control. Particulars: read-out: Activity. The format is ADME.

Data set [6] has as its target Activated CDC42 kinase 1 (Mus musculus) (UniProt O54967). Kind of data set: Inhibition of ACK1 in mouse BA/F3 cells harboring NRAS-G12D mutant assessed as reduction in AKT phosphorylation at S473 at 1 uM after 2 hrs by Western blot analysis. Format: cell-based. In short, it runs like this:
(§1)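 Ba/F3-NRAS-G12D or OCI-AML3 cells exposed 2 h to compounds (1 µM, or a dose series in OCI-AML3); phospho-p70S6K1, phospho-AKT S473, phospho-JNK and phospho-p38 assessed by western blot, actin as loading control.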

For data set [7], the target named is T3, Mitogen-activated protein kinase kinase kinase kinase 2 (Mus musculus) (UniProt Q61161).
T3 sequence (whole entry): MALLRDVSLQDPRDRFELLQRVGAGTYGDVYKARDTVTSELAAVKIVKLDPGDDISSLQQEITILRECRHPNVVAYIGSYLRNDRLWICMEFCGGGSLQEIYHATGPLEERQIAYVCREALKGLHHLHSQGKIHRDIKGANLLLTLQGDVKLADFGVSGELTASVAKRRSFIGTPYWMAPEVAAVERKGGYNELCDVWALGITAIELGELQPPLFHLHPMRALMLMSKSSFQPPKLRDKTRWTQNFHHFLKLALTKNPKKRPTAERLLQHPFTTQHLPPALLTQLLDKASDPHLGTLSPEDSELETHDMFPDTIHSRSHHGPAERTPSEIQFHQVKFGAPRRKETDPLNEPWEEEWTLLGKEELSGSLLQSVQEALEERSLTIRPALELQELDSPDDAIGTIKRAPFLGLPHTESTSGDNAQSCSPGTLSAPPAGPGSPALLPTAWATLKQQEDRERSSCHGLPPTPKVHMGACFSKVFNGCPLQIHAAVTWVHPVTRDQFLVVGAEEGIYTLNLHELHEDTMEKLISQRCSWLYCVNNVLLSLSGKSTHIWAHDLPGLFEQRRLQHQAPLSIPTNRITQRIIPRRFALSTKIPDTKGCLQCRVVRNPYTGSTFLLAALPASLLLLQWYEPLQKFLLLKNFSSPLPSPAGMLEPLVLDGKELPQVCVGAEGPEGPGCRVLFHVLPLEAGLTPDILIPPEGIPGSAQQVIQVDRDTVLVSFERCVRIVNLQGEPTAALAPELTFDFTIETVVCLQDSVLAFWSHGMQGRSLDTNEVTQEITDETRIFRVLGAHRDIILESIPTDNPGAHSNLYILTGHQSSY
Put plainly: Inhibition of GCK in mouse BA/F3 cells harboring NRAS-G12D mutant assessed as reduction in JNK phosphorylation at T183/Y185 at 1 uM after 2 hrs by Western blot analysis. Format: cell-based. Put shortly:
as §1

Data set [8] addresses T4, Activated CDC42 kinase 1 (Homo sapiens, UniProt Q07912). Kind of data set: Inhibition of ACK1 in human OCI-AML3 cells harboring NRAS Q61L mutant assessed as reduction in P70S6K1 phosphorylation at Thr421/Ser424 at 1 uM after 2 hrs by Western blot analysis. Format: cell-based. Put shortly: as §1
Data set [9] has as its target T4, Activated CDC42 kinase 1. Put plainly: Inhibition of ACK1 in human OCI-AML3 cells harboring NRAS Q61L mutant assessed as reduction in AKT phosphorylation at S473 at 1 uM after 2 hrs by Western blot analysis. The format is cell-based. Put shortly:
as §1

The test system of data set [10] is OCI-AML-3. Kind of data set: Inhibition of anchorage-independent cell growth in human OCI-AML3 cells harboring NRAS Q61L mutant assessed as reduction in colony number at 0.1 to 1 uM after 14 days by iodonitrotetrazolium chloride staining-based soft agar assay. Format: functional. Put shortly: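 OCI-AML3 cells embedded in 0.7% low-melting agar, incubated 2 weeks with compound at 0.1 or 1 µM; colony number and colony size per well measured by automated image analysis; n = 3 per condition, SD, one-way ANOVA.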

T4 sequence (Q07912 whole entry, looked up): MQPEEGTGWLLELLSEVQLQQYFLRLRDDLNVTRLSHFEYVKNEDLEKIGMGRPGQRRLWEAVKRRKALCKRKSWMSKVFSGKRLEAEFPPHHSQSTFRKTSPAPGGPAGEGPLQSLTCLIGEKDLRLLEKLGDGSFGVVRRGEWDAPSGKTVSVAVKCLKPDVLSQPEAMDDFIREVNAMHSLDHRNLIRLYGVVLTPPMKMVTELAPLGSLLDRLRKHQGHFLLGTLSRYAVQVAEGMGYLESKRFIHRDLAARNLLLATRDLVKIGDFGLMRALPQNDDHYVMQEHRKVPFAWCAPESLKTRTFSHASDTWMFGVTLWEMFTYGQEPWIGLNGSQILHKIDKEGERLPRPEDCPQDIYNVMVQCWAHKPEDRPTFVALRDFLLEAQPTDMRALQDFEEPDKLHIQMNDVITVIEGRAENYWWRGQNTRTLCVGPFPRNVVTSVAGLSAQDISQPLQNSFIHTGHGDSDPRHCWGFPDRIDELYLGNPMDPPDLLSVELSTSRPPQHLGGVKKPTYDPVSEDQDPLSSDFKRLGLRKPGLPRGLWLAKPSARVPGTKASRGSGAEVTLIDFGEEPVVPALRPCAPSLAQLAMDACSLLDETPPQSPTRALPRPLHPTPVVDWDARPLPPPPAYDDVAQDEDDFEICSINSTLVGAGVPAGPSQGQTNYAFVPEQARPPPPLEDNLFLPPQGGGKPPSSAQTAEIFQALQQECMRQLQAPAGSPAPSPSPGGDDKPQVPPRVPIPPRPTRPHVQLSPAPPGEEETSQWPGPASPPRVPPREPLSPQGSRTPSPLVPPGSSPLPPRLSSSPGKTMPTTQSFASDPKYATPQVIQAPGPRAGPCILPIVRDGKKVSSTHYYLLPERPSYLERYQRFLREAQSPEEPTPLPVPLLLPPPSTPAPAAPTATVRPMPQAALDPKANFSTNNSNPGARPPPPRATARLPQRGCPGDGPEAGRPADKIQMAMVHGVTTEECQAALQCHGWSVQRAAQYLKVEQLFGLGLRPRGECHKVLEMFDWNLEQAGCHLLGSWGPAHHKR
Sequence of Activated CDC42 kinase 1 (Mus musculus) (O54967 whole entry): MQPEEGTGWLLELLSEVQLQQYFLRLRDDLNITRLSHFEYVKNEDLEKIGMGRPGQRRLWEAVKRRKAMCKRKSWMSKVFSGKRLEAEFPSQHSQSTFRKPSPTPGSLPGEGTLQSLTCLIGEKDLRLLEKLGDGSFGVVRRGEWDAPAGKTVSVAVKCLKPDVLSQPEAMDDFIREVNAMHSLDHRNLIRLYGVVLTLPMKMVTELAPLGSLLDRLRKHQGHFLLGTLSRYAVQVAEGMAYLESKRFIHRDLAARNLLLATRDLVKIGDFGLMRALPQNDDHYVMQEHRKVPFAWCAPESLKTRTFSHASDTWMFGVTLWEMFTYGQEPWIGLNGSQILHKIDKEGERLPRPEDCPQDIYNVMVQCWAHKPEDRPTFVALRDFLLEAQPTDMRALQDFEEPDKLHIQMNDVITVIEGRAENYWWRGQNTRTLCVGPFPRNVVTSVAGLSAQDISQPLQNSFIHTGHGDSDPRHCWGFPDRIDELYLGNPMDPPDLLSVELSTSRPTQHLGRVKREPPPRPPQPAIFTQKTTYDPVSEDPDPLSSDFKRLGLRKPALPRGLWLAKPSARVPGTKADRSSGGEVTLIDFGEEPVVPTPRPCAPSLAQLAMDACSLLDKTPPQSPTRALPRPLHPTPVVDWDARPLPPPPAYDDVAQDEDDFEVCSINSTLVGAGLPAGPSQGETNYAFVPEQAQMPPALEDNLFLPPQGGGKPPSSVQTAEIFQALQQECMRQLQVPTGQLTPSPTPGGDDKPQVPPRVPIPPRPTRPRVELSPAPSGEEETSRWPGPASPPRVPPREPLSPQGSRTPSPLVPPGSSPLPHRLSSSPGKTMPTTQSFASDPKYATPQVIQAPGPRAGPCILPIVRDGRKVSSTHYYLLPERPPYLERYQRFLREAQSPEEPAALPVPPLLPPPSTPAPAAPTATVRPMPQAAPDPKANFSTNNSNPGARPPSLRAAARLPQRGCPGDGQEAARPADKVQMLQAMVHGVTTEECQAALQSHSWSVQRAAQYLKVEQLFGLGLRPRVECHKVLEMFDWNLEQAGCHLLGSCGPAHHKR

The compound `Cc1ccc(Nc2ncc3c(n2)N(C)C(=O)N(c2cc(NC(=O)c4ccc(CN5CCC(N(C)C)C5)c(C(F)(F)F)c4)ccc2C)C3)cn1` (centres undefined) came in with an IC50 in data set [1] of 2 nM. The GI50 at 72 h in [2] is 1970 nM. Also, the remaining at 0.5 h, 1 µM in data set [3] was found to be 57.5%; in data set [4] it was 58.7%. The activity at 10 µM in [5] came out at 67.5%. In addition, the “reduction in AKT S473 phosphorylation (qualitative)” value (from here on “reduction … (qualitative)”) in data set [6] and in [9] was “Active” each time. For the same compound, in [7], the “reduction in JNK phosphorylation (active/inactive call)” value (shortened to “reduction … (active/inactive call)”) was “Active”. Further, the inhibition entry in data set [8] was “Active”. Also, the “growth inhibition (GI)” value in [10] was “Active”.
In data set [1], `CCN1CCN(C(=O)c2ccc(Nc3ncc4c(n3)N(C)C(=O)N(c3cc(NC(=O)c5cccc(C(F)(F)F)c5)ccc3C)C4)cn2)CC1` gave an IC50 of 2 nM. Further, the GI50 at 72 h in data set [2] is 6480 nM. Further, the remaining at 0.5 h, 1 µM was 24.6% in data set [3] and 24.2% in data set [4]. For the same compound, the activity at 10 µM in data set [5] was 81.8%. Further, the “reduction … (qualitative)” value in data set [6] and in [9] was “Active” throughout. Moreover, the “reduction … (active/inactive call)” value in [7] was “Active”. Also, in data set [8], the inhibition entry is “Active”.
In data set [1], `Cc1cc(Nc2ncc3c(n2)N(C)C(=O)N(c2cc(NC(=O)c4cccc(C(F)(F)F)c4)ccc2C)C3)n(C)n1` came in with a half-maximal inhibitory concentration (IC50) of 5 nM. The GI50 at 72 h in data set [2] is 2460 nM. Besides, the remaining at 0.5 h, 1 µM in [3] came to 69.2%; in data set [4], 74.7%. For the same compound, the activity at 10 µM in data set [5] was found to be 88.2%. The “reduction … (qualitative)” value in [6] and in data set [9] was “Active” in each case. In addition, the “reduction … (active/inactive call)” value in data set [7] was “Active”. In addition, the inhibition entry in data set [8] was “Active”.
The compound `Cc1ccc(NC(=O)c2cccc(C(F)(F)F)c2)cc1N1Cc2cnc(N)nc2N(C)C1=O` came in with a 50% inhibitory concentration (IC50) in data set [1] of 28 nM. The GI50 at 72 h in [2] came to 4970 nM. Further, the results for the remaining at 0.5 h, 1 µM in data set [3] and in [4] were 84.4% and 80%, respectively. Moreover, in [5], the activity at 10 µM amounted to 89.2%. The “reduction … (qualitative)” value in [6] and in data set [9] was “Active” in each case. For the same compound, the “reduction … (active/inactive call)” value in [7] is “Active”. The inhibition entry in data set [8] was “Active”. For the same compound, in [10], the “growth inhibition (GI)” value is “Active”.
In data set [1], `CC(=O)N1CCN(c2ccc(Nc3ncc4c(n3)N(C)C(=O)N(c3cc(NC(=O)c5cccc(C(F)(F)F)c5)ccc3C)C4)cn2)CC1` displayed an IC50 of 1 nM. Besides, the concentration for 50% growth inhibition (GI50) at 72 h in [2] amounted to 2480 nM. In addition, the remaining at 0.5 h, 1 µM in [3] came out at 47.3%; in data set [4], 49.1%. Also, the activity at 10 µM in [5] was 87.2%. Also, the “growth inhibition (GI)” value in [10] is “Active”.
